Experimental data: ChEMBL document CHEMBL1157882, “Novel 2-[(benzylamino)methyl]pyrrolidine-3,4-diol derivatives as alpha-mannosidase inhibitors and with antitumor activities against hematological and solid malignancies” (Bioorg Med Chem, 2010)
Active and inactive are the calls of the source. The calls are words filed in the database; no cut-off is given here.

Tests used:
[1] = Cytotoxicity in human multiple myeloma cells assessed as early apoptotic cells at 50 uM after 24 hrs by annexin V/propidium iodide staining based flow cytometry (reference value: 0.1%); assay type: functional, Multiple myeloma cell
SK-BR-3 [2] = assay: Cell cycle arrest in human SKBR3 cells by accumulation of cells at S phase at 50 uM after 48 hrs by propidium iodide-staining based flow cytometry (reference value: 30%); assay type: functional
PC-3 = assay: Cytotoxicity against human PC3 cells after 72 hrs by colorimetric assay; assay type: functional, cell-based; conditions: Homo sapiens, PC-3, 72 h; read-out: IC50
Method in brief: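 Cells grown in McCoy's medium (adherent lines) or RPMI-1640 (U266), each with 10% FBS, L-glutamine and antibiotics, at 37 °C in 5% CO₂. Compound dissolved as a 100 mM DMSO stock, final DMSO ≤0.4%. Cells were exposed for 72 h across a 10^-2 to 400 µM range. Viability was read by CellTiter 96 Aqueous (2–4 h incubation, absorbance 490 nm). Triplicate wells; IC50 from curve fitting.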

SK-BR-3 [3] = assay: Increase in CDKN1A mRNA level in human SKBR3 cells at 50 uM after 12 hrs by TLDA; assay type: functional, cell-based
Method in brief: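 SKBR3 and MCF7 cells seeded at 2 × 10⁵ per well, treated 12 h with 50 µM compound (DMSO stock); total RNA extracted, cDNA made with random hexamers, gene expression profiled by TaqMan low-density arrays (qPCR, duplicate per gene). Normalised to RPLP0; fold change versus DMSO vehicle-treated cells, calculated as 2^-ΔΔCT.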

[4] = Cytotoxicity in human B-CLL assessed as pre-necrotic cells at 100 uM after 24 hrs by annexin V/propidium iodide staining based flow cytometry (reference value: 1.3 to 3.7%); assay type: functional
[5] = target: Beta-galactosidase (Escherichia coli) (UniProt Q8VNN2); assay: Inhibition of beta-galactosidase from Escherichia coli at 1 mM at pH 7
Beta-galactosidase (Escherichia coli), sequence (Q8VNN2 whole entry, looked up): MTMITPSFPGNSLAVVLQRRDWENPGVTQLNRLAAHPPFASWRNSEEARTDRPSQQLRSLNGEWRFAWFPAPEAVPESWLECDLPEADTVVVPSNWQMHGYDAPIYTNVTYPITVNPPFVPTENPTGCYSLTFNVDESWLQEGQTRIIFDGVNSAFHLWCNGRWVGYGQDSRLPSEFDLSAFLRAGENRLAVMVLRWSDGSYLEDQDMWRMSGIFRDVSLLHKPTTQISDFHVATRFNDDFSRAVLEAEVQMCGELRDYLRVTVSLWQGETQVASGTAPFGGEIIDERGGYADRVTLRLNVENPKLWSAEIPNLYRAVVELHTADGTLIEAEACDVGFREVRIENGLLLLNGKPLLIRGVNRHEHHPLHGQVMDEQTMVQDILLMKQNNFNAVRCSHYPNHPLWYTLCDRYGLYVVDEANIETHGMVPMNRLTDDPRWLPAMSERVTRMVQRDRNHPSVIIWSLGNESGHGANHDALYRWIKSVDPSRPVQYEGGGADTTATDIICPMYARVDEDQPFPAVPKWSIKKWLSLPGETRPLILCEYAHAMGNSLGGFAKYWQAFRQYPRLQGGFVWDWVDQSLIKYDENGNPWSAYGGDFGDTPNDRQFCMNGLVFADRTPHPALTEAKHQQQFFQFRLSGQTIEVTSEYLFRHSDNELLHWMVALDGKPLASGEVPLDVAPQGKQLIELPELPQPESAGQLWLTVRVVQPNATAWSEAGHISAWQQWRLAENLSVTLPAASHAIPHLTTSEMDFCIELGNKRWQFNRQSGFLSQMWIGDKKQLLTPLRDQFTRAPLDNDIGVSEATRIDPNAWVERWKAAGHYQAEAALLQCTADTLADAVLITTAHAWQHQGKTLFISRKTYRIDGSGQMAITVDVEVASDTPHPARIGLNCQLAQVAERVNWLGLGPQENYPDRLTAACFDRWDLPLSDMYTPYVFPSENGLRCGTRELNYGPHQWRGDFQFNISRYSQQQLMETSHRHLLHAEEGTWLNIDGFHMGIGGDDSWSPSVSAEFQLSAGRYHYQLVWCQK
Method in brief: (§1)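 Glycosidase panel of commercial enzymes assayed at each enzyme's optimal pH with compound at 1 mM; percentage inhibition of enzyme activity calculated.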

[6] = target: T1, Beta-galactosidase (Aspergillus oryzae) (UniProt Q2U7N3); assay: Inhibition of beta-galactosidase from Aspergillus oryzae at 1 mM at pH 4; method in brief: as §1
T1 sequence (whole entry): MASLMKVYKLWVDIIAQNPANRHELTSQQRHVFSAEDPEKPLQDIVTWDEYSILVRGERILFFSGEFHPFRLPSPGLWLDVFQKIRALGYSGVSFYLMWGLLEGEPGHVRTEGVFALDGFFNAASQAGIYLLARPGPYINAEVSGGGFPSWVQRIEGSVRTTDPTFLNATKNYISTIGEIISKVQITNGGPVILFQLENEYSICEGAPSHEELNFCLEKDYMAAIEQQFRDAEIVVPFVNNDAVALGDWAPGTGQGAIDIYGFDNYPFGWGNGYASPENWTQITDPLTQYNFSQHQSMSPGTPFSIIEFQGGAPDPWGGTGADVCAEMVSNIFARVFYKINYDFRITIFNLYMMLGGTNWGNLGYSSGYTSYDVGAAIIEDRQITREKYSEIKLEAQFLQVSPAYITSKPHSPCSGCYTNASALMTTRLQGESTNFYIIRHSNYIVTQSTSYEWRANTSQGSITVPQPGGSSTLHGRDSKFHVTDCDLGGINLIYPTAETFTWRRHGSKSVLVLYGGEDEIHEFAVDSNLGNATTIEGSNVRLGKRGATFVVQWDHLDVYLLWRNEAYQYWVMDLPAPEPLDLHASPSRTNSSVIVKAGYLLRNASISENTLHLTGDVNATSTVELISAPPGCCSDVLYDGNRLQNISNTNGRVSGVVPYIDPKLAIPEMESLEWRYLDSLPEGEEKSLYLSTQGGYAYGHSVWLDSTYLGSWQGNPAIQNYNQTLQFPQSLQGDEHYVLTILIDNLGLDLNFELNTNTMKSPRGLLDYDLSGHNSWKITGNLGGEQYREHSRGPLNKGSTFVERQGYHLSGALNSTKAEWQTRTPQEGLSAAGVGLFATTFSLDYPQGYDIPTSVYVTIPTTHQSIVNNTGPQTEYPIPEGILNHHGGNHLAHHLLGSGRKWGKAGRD

inhibition [5]: < 10% | inhibition [6]: < 10%
Compound: OC[C@H](NC[C@H]1NC[C@H](O)[C@@H]1O)c1ccc(-c2ccc(C(F)(F)F)cc2)cc1
Activity [1]: 2.3% | Activity (SK-BR-3 [2]): 30% | IC50 (PC-3): 132 µM | Activity (SK-BR-3 [3]): Active | Activity [4]: 0.8%
